Sampled rows, rich in hits. Any-hit rate of the full collection: about 5.1%.
M1 antag – M1 muscarinic receptor (rat) antagonism. CHO-M1 cells, Fluo-4 calcium, ACh EC80 antagonist mode; stronger effect = lower value. B-score at 10 µM. actives 3.4% (n = 64,000). AID 628;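 active = calcium fluorescence response, raw or row-and-column corrected B-score, differing from the plate sample mean either way at a set confidence level, mostly lower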
Hsp90 block – displaces geldanamycin probe from tumor Hsp90. P07900. NCI-N417 lysate Hsp90, Cy3B-geldanamycin FP displacement. inhibition, % at 30 µM. actives 0.35% (n = 64,000). AID 429;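 active = inhibition above 50%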;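 note: 0% = tracer plus lysate wells and 100% = tracer alone without lysate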
M1 ag – agonists of M1 muscarinic receptor. B-score at 10 µM. CHO-M1 cells, Fluo-4 calcium fluorescence, agonist mode; stronger effect = higher value. AID 626. actives 3% (n = 64,000);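 active = fluorescence rise, raw or as B-score row- and column-corrected plate score, outside the 99.7% band of its plate's samples, either direction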
Ecoli WT expand – growth inhibitors of E. coli BW25113 wild type | OD600 absorbance | growth inhibition, % at 100 µM | actives 0.15% (n = 98,000) | AID 710;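 active = growth inhibition above about 50% at one test dose, limit read from the data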;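 note: growth measured after 20 h incubation at 37 °C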
BAP1 block – inhibitors of human BAP1 deubiquitinase; Q92560; recombinant BAP1, Ub-AMC hydrolysis fluorescence kinetic; stronger effect = lower value; calls only at 20 µM; actives 0.48% (n = 72,000); AID 436;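 active = activity remaining at or below 50% of control, provided the compound also passes the data quality filters; inactive = the rest, including low values that fail the filters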;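 note: 100% = DMSO wells rate and 0% = substrate alone blank rate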
Target sequence (Q92560 whole entry, looked up): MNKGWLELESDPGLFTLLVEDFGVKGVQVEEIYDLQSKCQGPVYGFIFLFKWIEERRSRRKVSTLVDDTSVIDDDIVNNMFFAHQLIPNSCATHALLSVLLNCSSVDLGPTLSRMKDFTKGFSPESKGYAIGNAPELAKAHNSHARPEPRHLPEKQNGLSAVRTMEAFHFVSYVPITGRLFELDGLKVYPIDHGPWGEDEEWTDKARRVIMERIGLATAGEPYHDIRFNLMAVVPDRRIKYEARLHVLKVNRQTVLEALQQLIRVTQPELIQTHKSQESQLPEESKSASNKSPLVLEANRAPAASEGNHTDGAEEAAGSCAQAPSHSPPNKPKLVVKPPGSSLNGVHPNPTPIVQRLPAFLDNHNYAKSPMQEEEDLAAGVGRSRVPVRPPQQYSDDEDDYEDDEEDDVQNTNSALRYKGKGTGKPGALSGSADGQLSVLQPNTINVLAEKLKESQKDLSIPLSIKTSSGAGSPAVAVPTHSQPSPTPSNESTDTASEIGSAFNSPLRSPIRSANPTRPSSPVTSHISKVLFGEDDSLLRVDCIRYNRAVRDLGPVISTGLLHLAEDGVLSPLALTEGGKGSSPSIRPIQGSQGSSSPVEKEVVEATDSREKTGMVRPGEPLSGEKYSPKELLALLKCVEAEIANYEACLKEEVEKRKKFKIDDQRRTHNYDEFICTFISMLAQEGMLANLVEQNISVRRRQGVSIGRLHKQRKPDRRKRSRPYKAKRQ
tolC growth inh – E. coli tolC mutant growth inhibition; AID 573; E. coli BW25113 tolC mutant growth, OD615; growth inhibition, % at 10 µM (by protocol); actives 2.2% (n = 65,000);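 active = growth inhibition at or above a cutoff equal to the mean over every tested compound plus 3 SD, cut at about 60% in these data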;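 note: growth measured after 20 h incubation at 37 °C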
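System: E. coli ΔtolC::kan strain BW25113; Buffer or medium: LB broth supplemented with 50 µg/mL kanamycin; Compound: 10 µM final, single dose; Incubation: bacterial growth with compound for 20 h at 37 °C; Signal: A615 absorbance measurement; Evaluation: growth inhibition in percent.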
Starred values were filed as active, the others as inactive; i = inactive; x = no result shown; + = active, no number.

SMILES	M1 antag	Hsp90 block	M1 ag	Ecoli WT expand	BAP1 block	tolC growth inh
CCOC(=O)N1CCC(N2C(=O)c3ccccc3C2Nc2ccccc2C)CC1 (stereo not given)	0.402	-1.1	0.779	-3.0	i	6.2
CC(C)CCNCC(O)Cn1c2ccc(Cl)cc2c2cc(Cl)ccc21 (stereo not given)	x	x	x	x	i	x
O=c1c2ccccc2nc(SCc2cn3ccsc3n2)n1-c1ccccc1F	1.06	-3.3	0.659	-12.0	i	65.2*
CCn1c(=O)c(C(=O)Nc2ccc(I)cc2)c(O)c2ccccc21	x	x	x	x	i	x
CCOC(=O)CCSc1nc2c(c(C(F)(F)F)c1C#N)CCC2	-1.87	-22.8	1.05	0.0	x	66.0*
Cc1ccc2c(CSc3nc4ccccc4c(=O)n3CCCO)cc(=O)oc2c1	-0.189	-1.8	9.98*	x	i	25.4
COc1ccccc1S(=O)(=O)Cc1ccc(C(=O)NCc2cccs2)o1	2.17*	-6.4	0.0257	6.0	i	-8.2
COCCn1c(-c2ccccc2F)n[nH]c1=S	-0.33	-1.1	0.979	15.0	i	-12.6
O=C(Nc1cccc2ccccc12)c1cnn2c1NC(c1ccccc1)CC2C(F)(F)F (stereo not given)	x	x	x	x	i	x
Fc1ccc(NC(=S)Nc2ccc(F)c(Cl)c2)cc1Cl	x	x	x	89.0*	x	x
Clc1ccc2nc(N3CCNCC3)nc(-c3ccccc3)c2c1	-0.445	-2.1	0.0967	55.0*	i	17.6
CN1CCN(c2c(F)cc3c(=O)c(C(=O)O)cn4c3c2SCC4)CC1	0.59	-1.3	-0.602	100.0*	i	100.0*
COc1ccccc1C(=O)Nc1nnc(-c2ccc(Cl)cc2)o1	0.531	-2.8	-0.0013	x	i	44.0
CCN(CC)C(=O)C1CCCN(C/C(C)=C/c2ccccc2)C1 (stereo not given)	0.0402	3.8	0.616	-14.0	i	-5.9
CCOC(=O)c1c(C)oc2ccc(NS(=O)(=O)c3ccc4c5c(cccc35)C(=O)N4)cc12	0.524	4.3	0.00064	0.0	x	68.1*
O=C(Nc1cccc(Cl)c1)N(CCCN1CCOCC1)Cc1ccccc1F	0.685	-5.1	1.55	40.0	i	68.2*
O=c1c2ccccc2nc(SCc2cn3ccsc3n2)n1-c1ccccc1	x	0.5	x	-15.0	i	44.3
O=C(Nc1ccccc1)c1ccc2nc(NC(=O)C34CC5CC(CC(C5)C3)C4)sc2c1	x	x	x	x	i	x
CCc1cc(-c2[nH]ncc2-c2ccc3c(c2)OCO3)c(O)cc1O	-0.00313	95.8*	3.2	x	i	100.0*
O=C(c1ccccc1[N+](=O)[O-])N(Cc1ccccc1)c1ccccn1	x	x	x	x	i	x
COc1ccc(-c2nnc(NC(=O)c3ccc(F)cc3)o2)cc1	x	x	x	51.0*	x	x
Cn1c(CSc2nnc(SCc3ccccc3)s2)nc2ccccc21	-0.271	0.2	0.498	-21.0	i	83.8*
CCOC(=O)/C=C/S(=O)(=O)c1ccc(NC(C)=O)cc1	1.9*	-0.2	-0.787	9.0	i	-12.5
CC1CN(c2nc3ccccc3nc2C(C#N)C(=O)NCc2ccc3c(c2)OCO3)CC(C)O1 (stereo not given)	-0.541	-0.6	9.84*	-12.0	i	5.8
O=C(NC(=S)NNC(=O)c1cccs1)c1ccco1	x	x	x	67.0*	x	x
SMILES	M1 antag	Hsp90 block	M1 ag	Ecoli WT expand	BAP1 block	tolC growth inh
CC(C)COCC(CN(Cc1ccccc1)c1ccccc1)N1CCCC1 (stereo not given)	x	64.2*	x	x	i	x
Cc1ccc(CN2C(=O)CSc3ccc(C(=O)NCCN4CCOCC4)cc32)cc1	-0.845	1.1	-0.432	-9.0	i	-7.6
COc1ccc(C2C=C(c3ccc(Br)s3)Nc3ncnn32)cc1OC (stereo not given)	-0.00592	-3.5	120*	-10.0	i	2.5
CCOc1ccc(NC(=O)c2cccc(OC)c2)c([N+](=O)[O-])c1	x	x	x	x	i	x
CCN(CC)S(=O)(=O)c1ccc(C(=O)Nc2cccc(-c3nc4ccccc4[nH]3)c2)cc1	x	x	x	x	i	x
c1ccc2[nH]c(-c3c[nH]c4ccccc34)nc2c1	x	x	x	x	i	x
CCc1ccc(-c2ccc(C(=O)Nc3ccc(I)cc3C)cc2)nc1	x	x	x	x	i	x
